Bioassay records as filed in PubChem BioAssay.
The list is not random: actives were taken first. Their share in the collection is about 4.3%.
SMARCA2 act: SMARCA2 function activation, primary screen; MG213 cells, MMTV-luciferase reporter, dexamethasone, overnight; activation, % at 9.1 µM; 1% of 370,000 active; AID 652017; in the data active = activation above about 7.8%;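 note: 0% = vehicle wells and 100% = reference activator wells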
AHR activator: activates the human aryl hydrocarbon receptor; P35869; AHR-responsive luciferase reporter cells, luminescence; activation, % at 5 µM; 2.5% of 320,000 active; AID 2796; in the data active = activation above about 47%;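 note: 0% = vehicle wells and 100% = reference agonist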
Target sequence (P35869 whole entry, looked up): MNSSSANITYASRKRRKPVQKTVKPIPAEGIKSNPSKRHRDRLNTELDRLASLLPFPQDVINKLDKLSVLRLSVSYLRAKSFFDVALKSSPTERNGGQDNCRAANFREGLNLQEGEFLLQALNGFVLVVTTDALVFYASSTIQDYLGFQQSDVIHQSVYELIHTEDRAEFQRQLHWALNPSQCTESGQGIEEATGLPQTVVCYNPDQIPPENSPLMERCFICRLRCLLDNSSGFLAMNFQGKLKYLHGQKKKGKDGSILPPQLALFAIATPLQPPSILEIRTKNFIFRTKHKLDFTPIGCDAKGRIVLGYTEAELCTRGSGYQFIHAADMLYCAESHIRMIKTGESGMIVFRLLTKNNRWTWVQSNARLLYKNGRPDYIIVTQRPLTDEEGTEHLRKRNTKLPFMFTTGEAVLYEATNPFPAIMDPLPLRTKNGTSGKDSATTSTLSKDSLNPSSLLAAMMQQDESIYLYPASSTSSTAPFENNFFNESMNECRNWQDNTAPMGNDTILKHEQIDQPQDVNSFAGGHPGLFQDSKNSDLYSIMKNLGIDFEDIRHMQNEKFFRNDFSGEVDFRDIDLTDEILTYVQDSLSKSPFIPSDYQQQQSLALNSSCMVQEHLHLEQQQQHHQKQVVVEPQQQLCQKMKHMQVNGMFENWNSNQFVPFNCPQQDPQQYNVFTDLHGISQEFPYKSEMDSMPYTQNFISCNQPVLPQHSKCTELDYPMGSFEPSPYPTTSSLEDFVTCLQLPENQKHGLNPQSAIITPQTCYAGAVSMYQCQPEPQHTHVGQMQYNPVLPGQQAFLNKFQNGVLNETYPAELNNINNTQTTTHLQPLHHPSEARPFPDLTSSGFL
Lipid droplet: hepatic lipid droplet formation modulation; AML12 mouse hepatocytes, oleate lipid droplets, BODIPY imaging; inhibition, % at 6.5 µM; AID 1656; 0.4% of 240,000 active;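 active = lipid droplet intensity inhibited by at least 50%, with more than 500 cells counted; inconclusive = wells with under 300 cells, treated as cytotoxic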
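Assay system: AML12 mouse liver cells | Compound: 6.5 µM single-point dosing | Schedule: Overnight exposure | Technique: Fluorescence imaging, 20x objective, two fields per well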
SR-BI DiI-HDL act: activators of SR-BI mediated HDL lipid uptake; AID 504775; 0.096% of 320,000 active; activation, % at 12.5 µM; CHO ldlA[mSR-BI] cells, DiI-HDL uptake fluorescence, 3 h; 100 = double the neutral-control signal;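 active = mean replicate activation of at least 60% and every replicate at or above 60%; inconclusive = mean or all-replicate condition met, but not both; inactive = mean below 60% and not all replicates reaching 60%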;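 note: 0% = median plate neutral-control signal and 100% = twice that signal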
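Test system: SR-BI-overexpressing, LDLR-lacking CHO cells; Also added: labelled HDL, 10 µg/mL; Measured by: bottom-read cell fluorescence after medium removal, ex 550/em 595 nm; Timing: 3 h uptake period with compound, 37 °C; Buffer or medium: F12, 0.5% BSA, 25 mM HEPES; Doses: single compound concentration, delivered by pin transfer.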
CR mimetic SO: caloric restriction mimetics inhibiting age-related superoxide in yeast | 0.18% of 330,000 active | S. cerevisiae aged cells, superoxide DHE fluorescence; stronger effect = lower value | superoxide response (% of plate mean), % at 10 µM;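 active = superoxide response under a set limit, about three screen SD below normal, cut at about 65% in these data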;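 note: yeast aged for seven days with compound at 30 °C before DHE staining; 100% = average MFI of all compound-treated wells on the plate with controls excluded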
SR-BI DiI inh: mouse SR-BI HDL lipid transfer inhibition; Q61009; ldlA[mSR-BI] CHO cells, DiI-HDL uptake fluorescence, 3 h; inhibition, % at 12.5 µM; 0.96% of 320,000 active; AID 488896;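 active = mean replicate inhibition of at least 70% and a set share of replicates each scoring 70 or more; inconclusive = meets just one of the two criteria; inactive = fails both criteria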;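 note: 0% = median of neutral control wells and 100% = median of positive control wells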
AHR act confirm: human AHR activation, confirmation; shares compounds with AHR activator; human cells, AHR-responsive luciferase reporter, luminescence; activation, % at 9 µM; 87% of 2,300 active; in the data active = activation above about 49%;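 note: HepG2 hepatoma cells carrying a DRE-driven firefly luciferase reporter; 0% = vehicle wells and 100% = reference agonist wells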
PXR counter: counter-screen for AHR activators: human PXR activators; cell-based PXR reporter, luciferase luminescence; AID 434939; activation, % at 11.6 µM; shares compounds with AHR activator; 88% of 2,300 active; in the data active = activation above about 11%;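 note: human hepatoma DPX-2 cells expressing full-length human PXR; 0% = DMSO and 100% = reference agonist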
Starred values were filed as active, the others as inactive; u = inconclusive; x = no result shown.

SMILES	SMARCA2 act	AHR activator	Lipid droplet	SR-BI DiI-HDL act	CR mimetic SO	SR-BI DiI inh	AHR act confirm	PXR counter
COc1ccc(Br)cc1C(=O)Nc1cc(C)cc(C)c1	-1	113*	x	-54	96	54	100*	18*
Cc1c[nH]c2cccc(-c3ccc4c(c3)OCO4)c12	-3	x	x	x	x	x	x	x
N#Cc1ccc(/C=C2\CC3(OC(=O)c4ccc(Cl)cc4)CCCN2C3)cc1 (stereo unspecified)	-4	x	x	x	x	x	x	x
CC1CCC2(CC1)CCN(CCCOC(=O)Nc1cccc(F)c1)C2=O (stereo unspecified)	-4	x	x	x	x	x	x	x
O=C(Cc1ccc(F)cc1)N(c1ccc(F)cc1)C1C=CS(=O)(=O)C1 (stereo unspecified)	0	-1	x	12	96	-12	x	x
COC(=O)c1cc2c(ccn2-c2ccc(F)cc2)n1Cc1ccc(OC)cc1	-5	16	-27	-68	100	68	x	x
Cc1ccc(NC(=O)CSc2nnc(-c3cc(-c4ccc(Cl)cc4)n[nH]3)n2N)cc1	-5	x	x	x	x	x	x	x
CC(C)OC(=O)c1nnc(Cc2ccc(F)cc2)o1	0	91*	x	25	104	-25	30	9
CC(=O)Nc1ccc(/C=N/Nc2nc3ccccc3[nH]2)cc1	-1	157*	-6	-16	93	16	107*	13*
NNC(=O)c1cc(-c2ccc(O)cc2)nc2ccc(Br)cc12	-4	81*	-7	x	105	x	40	6
COC(=O)C1CN(Cc2ccccc2)CCS(=O)(=O)N1Cc1cn(Cc2ccccc2Br)nn1 (stereo unspecified)	-3	x	x	x	x	x	x	x
Clc1ccccc1Cn1ccc2ccc(-c3ccc4ccn(Cc5ccccc5Cl)c4c3)cc21	-2	x	x	x	x	x	x	x
COCc1cn(-c2ccc3c(c2)[C@]2(CC(=O)N(C)C2c2ccccc2)C(=O)N3CC(C)C)nn1 (stereo partly specified)	2	x	x	x	x	x	x	x
Cc1[nH]n(C(N)=S)c(=O)c1N=Nc1ccc(Br)cc1	4	108*	-19	-2	100	2	135*	40*
O=C(c1ccco1)c1coc2c1cc(O)c1ccccc12	3	89*	2	-12	120	12	120*	18*
Nc1ccc(N=Nc2ccc(O)cc2)c(N)n1	0	x	x	-14	x	14	x	x
Cc1ccc2nc(SCC(=O)c3ccc(Cl)s3)[nH]c2c1	0	86*	0	-25	101	25	45	46*
O=C(Nc1ccccc1)c1cnc(-c2ccccc2)nc1-c1ccccc1	-2	90*	x	-32	101	32	93*	47*
CC(C)(C)c1ccc(-c2nc(C#N)c(NCCCn3ccnc3)o2)cc1	5	31	-19	-10	102	10	x	x
CN(C)c1ccc(C(=O)NC2CCCCN(Cc3cccc(Cl)c3)C2=O)cc1 (stereo unspecified)	0	x	x	x	x	x	x	x
CCN(CC)C(=O)c1sc2nc(-c3ccccn3)[nH]c(=O)c2c1C	-1	83*	x	x	105	x	41	52*
Cc1c(C(=O)NCc2ccccc2CN2CCCC2)oc2c(F)cccc12	1	80*	x	3	112	-3	95*	39*
O=C(Nc1ccc(F)cc1)c1oc2ccccc2c1NC(=O)C1CCCC1	x	91*	x	-50	92	50	136*	36*
C/C(=N/NC(=O)c1ccc(Cl)cc1Cl)c1cccnc1	x	10	x	14	98	-14	x	x
Cn1c(NC(=O)c2ccccc2)nc(Cc2ccccc2)c1Cc1ccccc1	-6	x	x	x	x	x	x	x
SMILES	SMARCA2 act	AHR activator	Lipid droplet	SR-BI DiI-HDL act	CR mimetic SO	SR-BI DiI inh	AHR act confirm	PXR counter
O=C1C=C(c2cccc(Br)c2)C[C@@H](c2ccc3c(c2)OCO3)C1	0	86*	x	9	121	-9	83*	33*
CCCC(=O)N1CCC[C@]2(CC[C@H](CCC#N)O2)C1	-1	x	x	x	x	x	x	x
O=C(C(=O)N1CCN(S(=O)(=O)c2ccc(Cl)cc2)CC1)c1cccc(C(F)(F)F)c1	-5	x	x	x	x	x	x	x
Cn1c(CNc2ccc(Br)cc2)nc2ccccc21	3	108*	-20	-10	91	10	185*	48*
O=C(NNC(=S)Nc1ccccc1)c1cc(Br)ccc1Cl	-2	103*	13	20	97	-20	91*	83*
O=C(N/N=C\c1ccc2c(c1)OCO2)c1cncc(Br)c1	-1	104*	-1	-3	112	3	80*	10*
CC(=O)Nc1c2c(nn1-c1ccccc1)CSC2	0	2	-4	16	107	-16	x	x
N/C(=N\OC(=O)c1ccc(Br)o1)c1ccccn1	4	79*	10	19	110	-19	29	22*
COc1ccccc1NC(=O)Nc1cccnc1	-4	122*	-3	7	88	-7	93*	x
Cc1[nH]c2ccccc2c1C(=O)/C=C\c1ccccc1Cl	1	157*	-6	-14	91	14	112*	78*
CN(CCCOC(=O)c1cc2ccccc2o1)C1CN(Cc2cn(Cc3ccccc3C(F)(F)F)nn2)S(=O)(=O)C1 (stereo unspecified)	-1	x	x	x	x	x	x	x
Cc1cc(N)n2ncc(-c3cccc(Br)c3)c2n1	4	93*	x	-14	97	14	125*	34*
O=C(N/N=C/c1ccc([N+](=O)[O-])o1)c1cc(-c2ccc(-c3ccccc3)cc2)nc2ccccc12	1	128*	u	-118	108	118*	43	25*
COc1cc2c(cc1NC(=O)c1cccc(S(=O)(=O)N(C)C)c1)oc1ccccc12	3	79*	-25	-36	110	36	65*	42*
CCOC(=O)CC[C@H]1CC[C@]2(CCCN(C(=O)c3ccc4ccccc4n3)C2)O1	-4	x	x	x	x	x	x	x
COc1ccc(-n2c(SCC(=O)Nc3ccc(Oc4ccccc4)cc3)nnc2-c2ccc(C)cc2)cc1	-3	x	x	x	x	x	x	x
Nc1ccc(Nc2nc(-c3cccs3)cs2)cc1	6	117*	3	-100	92	100*	12	16*
c1coc(-c2nc(-c3ccco3)c(-c3ccco3)nc2-c2ccco2)c1	0	1	x	12	112	-12	x	x
N#Cc1ccc(C23OCCN2CCn2nc4ccccc4c23)cc1 (stereo unspecified)	-1	103*	x	16	122	-16	109*	95*
